Test results: article PMC3269312 (International journal of inorganic chemistry, 2011)

Assays:
ct-DNA [1] = conditions: cited from earlier work
ct-DNA [2] = assay: Fluorescence competition experiment with ethidium bromide; assay type: binding, calf
Summary of the method: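 Ethidium bromide is pre-bound to calf-thymus DNA, and the intercalated adduct is excited near 520 nm. Test compound is added as quencher, and the loss of adduct emission is followed. Relative fluorescence (F0/F) is plotted against quencher concentration per the Stern-Volmer equation, giving the quenching constant.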

Compound | KEB, binding constant of EB to DNA (ct-DNA [1]) | KSV, Stern-Volmer quenching constant (ct-DNA [2]; EB-DNA adduct, λex = 520 nm, [EB] = 0.33 μM, [DNA] = 10 μM, 298 K) | apparent binding constant (Kapp) with ct-DNA (ct-DNA [2]; from [complex] at 50% of initial EB-DNA fluorescence, KEB = 1.2 × 10^6 M^−1)
CC[n+]1c(-c2ccccc2)c2cc(N)ccc2c2ccc(N)cc21 [EB, ethidium bromide] | 1.2e+06 M⁻¹ |  | 
Zn(acnTSC)2Cl2 [Complex 1] |  | (7.48 ± 0.29) × 10^3 M^−1 | 3530 M⁻¹
